Source: paper PMC6166782 (Science signaling, 2018)
Read-outs that look alike come from different tables or passages of the source.

Tests used:
[1] = system: pHsp72; test: Kinetics of substrate peptide release, pHsp72; format: biochemical
Outline: (§1)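 50 μM Hsp72 (pS66 or unphosphorylated) was pre-equilibrated at room temperature with F-NR and 125 μM ADP in Hepes–KOH pH 7.5 buffer with 10 mM MgCl₂. ADP state: 40 nM F-NR for over 5 h, then 150 μM unlabelled NR. ATP state: 20 nM F-NR, then 2 mM ATP plus 150 μM unlabelled peptide, read every 30 s for 4000 s (mean ± SEM, five assays). FP at 25°C; koff was fitted.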

[2] = system: pHsp72; test: Peptide release kinetics in the presence of Hsp110, pHsp72; format: biochemical; conditions: ATP, Hsp110 and unlabeled substrate peptide
Outline: (§2)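 50 μM pS66 or unphosphorylated Hsp72 was equilibrated for several hours at room temperature with 20 nM F-NR and 125 μM ADP in Hepes–KOH pH 7.5 buffer (10 mM MgCl₂, 2 mM DTT). ATP was then added to 2 mM final, with 150 μM unlabelled peptide and 125 μM Hsp110. FP (ex 490/em 535 nm, 25°C) was read every 30 s for 4000 s. koff given as mean ± SEM of six experiments.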

[3] = target: T1, pHsp72 (Homo sapiens, UniProt P0DMV8, T66S); test: Isothermal titration calorimetry, nucleotide binding to pHsp72; conditions: ITC; ratio of Kd
Target sequence in this assay (P0DMV8 2-641 T66S): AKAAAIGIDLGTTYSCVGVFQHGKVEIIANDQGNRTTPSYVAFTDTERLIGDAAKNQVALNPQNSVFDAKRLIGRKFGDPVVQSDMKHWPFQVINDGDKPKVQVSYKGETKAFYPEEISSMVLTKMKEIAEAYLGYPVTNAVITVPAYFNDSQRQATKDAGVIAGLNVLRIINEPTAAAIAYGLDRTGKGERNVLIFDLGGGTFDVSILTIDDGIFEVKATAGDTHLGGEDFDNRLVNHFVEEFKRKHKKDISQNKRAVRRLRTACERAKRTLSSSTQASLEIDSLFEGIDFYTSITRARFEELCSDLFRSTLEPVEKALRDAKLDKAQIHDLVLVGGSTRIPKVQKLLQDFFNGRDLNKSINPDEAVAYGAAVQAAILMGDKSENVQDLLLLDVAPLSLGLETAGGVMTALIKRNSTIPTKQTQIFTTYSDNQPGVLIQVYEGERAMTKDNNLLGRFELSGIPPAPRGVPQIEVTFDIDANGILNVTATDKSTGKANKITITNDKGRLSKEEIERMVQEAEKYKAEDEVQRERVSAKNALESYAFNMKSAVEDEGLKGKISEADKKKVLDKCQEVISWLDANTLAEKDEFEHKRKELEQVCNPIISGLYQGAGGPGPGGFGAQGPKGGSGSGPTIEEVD

[4] = target: T1, pHsp72; test: Kinetics of substrate peptide release, pHsp72; format: biochemical; conditions: pH 7.5, read-out: koff, excess of unlabeled peptide (ADP state)
Outline: as §1
Target sequence in this assay (P0DMV8 whole entry T66S): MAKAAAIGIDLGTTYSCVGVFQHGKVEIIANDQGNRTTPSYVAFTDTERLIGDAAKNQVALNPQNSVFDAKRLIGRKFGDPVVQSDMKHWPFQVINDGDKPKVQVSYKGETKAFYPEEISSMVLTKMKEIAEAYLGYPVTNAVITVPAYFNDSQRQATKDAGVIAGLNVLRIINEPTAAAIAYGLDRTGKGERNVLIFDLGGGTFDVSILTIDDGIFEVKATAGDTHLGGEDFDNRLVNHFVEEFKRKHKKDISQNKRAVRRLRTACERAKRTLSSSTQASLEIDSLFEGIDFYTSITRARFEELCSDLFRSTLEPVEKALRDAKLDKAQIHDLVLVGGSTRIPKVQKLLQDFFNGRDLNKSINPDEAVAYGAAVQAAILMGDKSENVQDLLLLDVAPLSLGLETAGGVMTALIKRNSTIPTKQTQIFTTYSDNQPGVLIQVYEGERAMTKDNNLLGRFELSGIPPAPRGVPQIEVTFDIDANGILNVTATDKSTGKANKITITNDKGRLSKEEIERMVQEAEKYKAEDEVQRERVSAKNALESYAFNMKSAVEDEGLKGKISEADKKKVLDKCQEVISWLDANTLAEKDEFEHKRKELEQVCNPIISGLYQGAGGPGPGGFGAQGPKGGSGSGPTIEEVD

[5] = target: T2, unphosphorylated Hsp72 (Homo sapiens, UniProt P0DMV8); test: Peptide release kinetics in the presence of Hsp110, unphosphorylated Hsp72; format: biochemical; conditions: read-out: koff, ATP, excess of unlabeled peptide, Hsp110
Outline: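 Unphosphorylated Hsp72 (50 μM) equilibrated for several hours at room temperature with 20 nM F-NR and 125 μM ADP in Buffer A (pH 7.5, 150 mM KCl, 10 mM MgCl₂). Release triggered by 2 mM ATP (final) with 150 μM unlabelled peptide and 125 μM His-tagged, E. coli-expressed Hsp110. FP (ex 490/em 535 nm, 25°C) every 30 s for 4000 s; koff fitted. Mean ± SEM, six experiments.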
Target sequence in this assay (P0DMV8 whole entry): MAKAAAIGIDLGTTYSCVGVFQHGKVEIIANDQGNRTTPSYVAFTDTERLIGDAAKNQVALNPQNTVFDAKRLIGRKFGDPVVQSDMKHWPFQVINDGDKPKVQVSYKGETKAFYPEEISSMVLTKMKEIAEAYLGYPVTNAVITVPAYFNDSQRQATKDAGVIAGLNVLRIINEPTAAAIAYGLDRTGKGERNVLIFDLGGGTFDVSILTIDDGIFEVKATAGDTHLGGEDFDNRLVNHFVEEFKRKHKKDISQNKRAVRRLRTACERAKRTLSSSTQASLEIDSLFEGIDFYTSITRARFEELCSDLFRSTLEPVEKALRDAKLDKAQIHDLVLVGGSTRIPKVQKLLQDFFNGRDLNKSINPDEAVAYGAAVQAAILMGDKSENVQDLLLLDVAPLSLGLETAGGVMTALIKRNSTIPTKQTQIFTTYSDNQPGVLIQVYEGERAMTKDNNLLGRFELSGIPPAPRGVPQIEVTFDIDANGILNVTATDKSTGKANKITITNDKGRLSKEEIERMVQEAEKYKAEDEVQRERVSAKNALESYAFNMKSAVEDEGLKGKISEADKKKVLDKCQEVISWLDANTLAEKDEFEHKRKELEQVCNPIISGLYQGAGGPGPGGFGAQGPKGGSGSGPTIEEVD

[6] = target: T2, unphosphorylated Hsp72; test: Fluorescence polarization peptide binding, unphosphorylated Hsp72
Outline: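 Unphosphorylated Hsp72 serially diluted in Buffer A (pH 7.5, 10 mM MgCl₂). ADP state: 125 μM ADP plus 20 nM F-NR, several hours at room temperature to equilibrium. ATP state: 2 mM ATP for 2 min, then 20 nM F-NR, read after 10 min. FP at 25°C, ex 490/em 535 nm. Kd from one-site nonlinear fit; ATP Kd divided by ADP Kd.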
Target sequence in this assay (P0DMV8 whole entry): as above

[7] = target: T2, unphosphorylated Hsp72; test: Kinetics of substrate peptide release, unphosphorylated Hsp72; format: biochemical; conditions: pH 7.5, read-out: koff, excess of unlabeled peptide (ADP state)
Outline: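 Hsp72 (50 μM) preloaded at room temperature with F-NR in 125 μM ADP, Buffer A (25 mM Hepes-KOH pH 7.5, 150 mM KCl, 10 mM MgCl₂, 2 mM DTT). ADP state: 40 nM F-NR, >5 h, then chased with 150 μM unlabelled NR. ATP state: 20 nM F-NR, then 2 mM ATP plus 150 μM unlabelled peptide. FP read over time at 25°C; koff fitted. Mean ± SEM, four (ADP) or five (ATP) runs.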
Target sequence in this assay (P0DMV8 whole entry): as above

[8] = target: T1, pHsp72; test: Peptide release kinetics in the presence of Hsp110, pHsp72; format: biochemical; conditions: read-out: koff, ATP, excess of unlabeled peptide, Hsp110
Outline: as §2
Target sequence in this assay (P0DMV8 whole entry T66S): as the sequence (P0DMV8 whole entry T66S) above

[9] = target: fluorescein-labeled NR peptide (F-NR); test: fluorescence polarisation
[10] = target: fluorescein-labeled NR peptide (F-NR); test: fluorescence polarisation; remark: listed apart in the source
[11] = system: spindle assembly; conditions: ref [9]; cited from earlier work
[12] = target: T1, pHsp72; test: ATP mediated substrate release assay, pHsp72; format: biochemical; conditions: 100 μM VER-155008, 2 mM ATP; Fig. S7, C to E; protein form not given
Outline: (§3)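 Full-length Hsp72 (unphosphorylated, or pSer66 genetically encoded in E. coli) at 50 μM was equilibrated at room temperature for several hours with 20 nM F-NR or F-ALLQ peptide and 125 μM ADP in Buffer A (Hepes-KOH pH 7.5, 10 mM MgCl₂, 2 mM DTT). ATP was added to 2 mM final, with 100 μM VER-155008 included. FP (ex 490/em 535 nm, 25°C) was read before ATP, then every 30 s for 4000 s.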
Target sequence in this assay (P0DMV8 2-641 T66S): as the sequence (P0DMV8 2-641 T66S) above

[13] = target: T2, unphosphorylated Hsp72; test: ATP mediated substrate release assay, unphosphorylated Hsp72; format: biochemical; conditions: 100 μM VER-155008, 2 mM ATP; Fig. S7, C to E
Outline: as §3
Target sequence in this assay (P0DMV8 2-641): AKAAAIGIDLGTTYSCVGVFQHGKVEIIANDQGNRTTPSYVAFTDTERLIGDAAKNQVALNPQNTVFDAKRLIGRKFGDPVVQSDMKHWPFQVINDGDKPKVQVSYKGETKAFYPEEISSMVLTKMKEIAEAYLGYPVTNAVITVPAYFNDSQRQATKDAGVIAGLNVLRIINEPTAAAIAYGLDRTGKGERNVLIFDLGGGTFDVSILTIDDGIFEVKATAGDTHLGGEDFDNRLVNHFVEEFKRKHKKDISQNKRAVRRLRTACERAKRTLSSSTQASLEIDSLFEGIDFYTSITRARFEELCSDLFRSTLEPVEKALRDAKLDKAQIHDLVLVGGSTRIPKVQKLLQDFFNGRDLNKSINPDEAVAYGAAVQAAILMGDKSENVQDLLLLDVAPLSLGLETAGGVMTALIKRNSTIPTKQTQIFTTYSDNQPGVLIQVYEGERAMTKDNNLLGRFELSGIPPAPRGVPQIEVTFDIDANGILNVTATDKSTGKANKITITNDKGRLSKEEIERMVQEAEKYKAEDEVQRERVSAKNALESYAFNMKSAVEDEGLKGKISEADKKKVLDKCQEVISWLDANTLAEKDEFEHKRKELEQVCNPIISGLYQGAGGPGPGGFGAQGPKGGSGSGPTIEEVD

[14] = system: mitotic spindle; conditions: ref [9]; cited from earlier work
[15] = system: spindle poles, HeLa cells; test: FRAP of GFP-Hsp72 at spindle poles; format: cell-based; conditions: one spindle pole bleached; average of 4-5 cells from 2 experiments

Heat shock protein 72 (Hsp72), unphosphorylated, full-length, sequence (P0DMV8 whole entry): as the sequence (P0DMV8 whole entry) above

pHsp72: full-length Hsp72 with incorporation of pSer^66
times slower peptide release rate, pHsp72 vs unphosphorylated ([1]; ADP state): ~ 1.5 times | times slower peptide release rate, pHsp72 vs unphosphorylated ([1]; ATP state): ~ 8 times | fold slower peptide release rate, pHsp72 vs Hsp72, in presence of Hsp110 [2]: ~ 2.7 fold

Nc1ncnc2c1ncn2[C@@H]1O[C@H](COP(=O)(O)OP(=O)(O)O)[C@@H](O)[C@H]1O [ADP, adenosine diphosphate]
fold tighter nucleotide binding, pHsp72 vs unphosphorylated Hsp72 [3]: ten times more tightly

Nc1ncnc2c1ncn2[C@@H]1O[C@H](COP(=O)(O)OP(=O)(O)OP(=O)(O)O)[C@@H](O)[C@H]1O [ATP, adenosine triphosphate]
fold tighter nucleotide binding, pHsp72 vs unphosphorylated Hsp72 [3]: twice as tightly

CC(C)C[C@H](NC(=O)[C@H](CCCNC(=N)N)NC(=O)[C@H](CC(N)=O)NC(=O)c1ccc2c(c1)C(=O)OC21c2ccc(O)cc2Oc2cc(O)ccc21)C(=O)N[C@@H](CC(C)C)C(=O)N[C@@H](CC(C)C)C(=O)N[C@H](C(=O)NCC(=O)O)[C@@H](C)O [F-NR]
koff [4]: 0.00079 ± 3e-05 s⁻¹ | koff [5]: 0.0673 ± 0.0077 s⁻¹ | factor by which ATP weakened peptide interaction vs ADP ([6]; unphosphorylated Hsp72, ATP vs ADP, ratio of Kd): 40 | koff [7]: 0.00123 ± 4e-05 s⁻¹ | koff [8]: 0.0252 ± 0.0017 s⁻¹

Nc1ncnc2c1ncn2[C@@H]1O[C@H](COP(=O)(O)OP(=O)(O)NP(=O)(O)O)[C@@H](O)[C@H]1O [AMP-PNP, adenylyl-imidodiphosphate]
fold tighter nucleotide binding, pHsp72 vs unphosphorylated Hsp72 [3]: 3.6 fold

Heat shock protein 72 (Hsp72), unphosphorylated, full-length (from UniProt P0DMV8 1-641) (natural protein)
Kd [9]: 157 µM | Kd [10]: 3.95 µM

N#Cc1ccc(COC[C@H]2O[C@@H](n3c(NCc4ccc(Cl)c(Cl)c4)nc4c(N)ncnc43)[C@H](O)[C@@H]2O)cc1 [VER-155008]
effect on spindle assembly [11]: disrupted spindle assembly | increase of ATP-mediated rate of release of substrate peptide [12]: ~ 2.6 | effect on binding of peptide substrate ([6]; 100 μM VER-155008, DMSO control, Fig. S7, form of Hsp72 not stated): did not affect the binding of peptide substrate | fold reduction of ATP substrate release rate [13]: ~ 8.6 fold

pSer^66-Hsp72 (pHsp72), full-length, with genetically encoded phosphoserine at position 66 (from UniProt P0DMV8 1-641) (natural protein)
Kd [9]: 27.6 µM

T66A
effect on spindle assembly [11]: causes defects in spindle assembly | localization to the spindle [14]: did not localize to the spindle

T66E
FRAP recovery [15]: very little recovery | effect on spindle assembly [11]: can rescue the defects in spindle assembly due to NEK6 depletion
